Laboratory results as given in ChEMBL document CHEMBL4811254, “Beyond Basicity: Discovery of Nonbasic DENV-2 Protease Inhibitors with Potent Activity in Cell Culture” (J Med Chem, 2021).
Calls of active or inactive are those of the source.

How the values were obtained:
[1] = molecular target: Prothrombin (Homo sapiens) (UniProt P00734); test: Inhibition of thrombin in human plasma using Boc-Val-Pro-Arg-AMC as substrate at 25 uM preincubated with enzyme for 15 mins followed by substrate addition and measured for 15 mins by fluorimetric assay; type: cell-free; conditions: time 30.0 min
[2] = molecular target: Genome polyprotein (dengue virus type 2) (UniProt P29990); test: Inhibition of NS2B-NS3 protease in DENV2proHeLa system assessed as inhibition of luciferase signal at 12.5 uM incubated for 24 hrs by luciferase reporter gene assay; type: cell-based; conditions: HeLa
Procedure, shortened: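 Stable DENV2proHeLa cells seeded at 2 × 10⁴/well and dosed immediately, then incubated 24 h at 37 °C. Cells lysed 15 min at room temperature. Luciferase read with coelenterazine (2.75 μM in PBS) injection, luminescence 5 s. Triplicates; percent inhibition calculated relative to untreated control; background from cell-free wells.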

Trypsin (Homo sapiens) = Trypsin (Homo sapiens) (UniProt P07477+P07478+P35030); test: Inhibition of trypsin (unknown origin) using Boc-Val-Pro-Arg-AMC as substrate at 50 uM preincubated with enzyme for 15 mins followed by substrate addition and measured for 15 mins by fluorimetric assay; type: protein assay; conditions: time 30.0 min
Genome polyprotein [3] = molecular target: T1, Genome polyprotein (dengue virus type 2, UniProt P29990); test: Inhibition of NS2B-NS3 protease in DENV2proHeLa system assessed as inhibition of luciferase signal incubated for 24 hrs by luciferase reporter gene assay; type: cell-based, HeLa
Procedure, shortened: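 HeLa cells stably carrying the reporter system, 2 × 10⁴ per well, given inhibitor at seeding and held 24 h at 37 °C. Cells lysed 15 min at room temperature. Luciferase read for 5 s after injecting coelenterazine (2.75 μM in PBS). Triplicate wells per concentration; percent inhibition taken against untreated cells. EC50/EC90 from 4-parameter dose-response fit, background from cell-free wells subtracted.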

[4] = molecular target: Genome polyprotein (dengue virus type 2) (UniProt P29990); test: Inhibition of DENV2 NS2B-NS3 protease expressed in Escherichia coli BL21 lambda(DE3) using FRET substrate preincubated with enzyme for 15 mins in presence of detergent CHAPS followed by substrate addition for 15 mins by fluorescence based analysis; conditions: time 30.0 min
[5] = Cytotoxicity against human HeLa cells assessed as reduction in cell viability incubated for 24 hrs by CellTiter-Blue assay; type: cell-based
Procedure, shortened: (§1)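 Viability by CellTiter-Blue in HeLa or Huh-7 cells exposed to compound dilutions. Plates run in parallel with the reporter assay (HeLa) or the virus titer assay (Huh-7).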

[6] = molecular target: Genome polyprotein (West Nile virus) (UniProt P06935); test: Inhibition of WNV NS2B-NS3 protease expressed in Escherichia coli BL21 lambda(DE3) using FRET substrate preincubated with enzyme for 15 mins in presence of detergent CHAPS followed by substrate addition for 15 mins by fluorescence based analysis; conditions: time 30.0 min
Huh-7 = test: Cytotoxicity against human Huh-7 cells assessed as reduction in cell viability at 12.5 uM incubated for 48 hrs by CellTiter-Blue assay; type: cell-based; conditions: huh-7, 48 h; procedure, shortened: as §1
dengue virus type 2 [7] = test: (§2) Antiviral activity against DENV2 infected in human Huh7 cells assessed as reduction in virus titer in cell supernatant by measuring inhibition of plaque formation using VeroE6 cells at 12.5 uM preincubated with viral infected Huh7 cells for 48 hrs and measured following infection of VeroE6 cells with supernatants for 7 days by plaque assay based crystal violet staining analysis; type: functional; conditions: Huh-7, 216 h, time 9 day
Procedure, shortened: (§3)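 Huh-7 cells seeded at 1 × 10⁴/well and incubated overnight. Infected with DENV-2 at MOI 1 for 2 h, then medium changed and compound added. […] Pooled supernatants titred by plaque assay on VeroE6 cells: 10⁻¹ to 10⁻⁶ dilutions, 1 h infection, 7 days, formaldehyde fix, crystal violet.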

[8] = Passive membrane permeability of the compound in phosphate buffered saline assessed as mass retention of the compound at 200 uM incubated for 5 hrs by PAMPA assay based HPLC analysis; type: ADME
Procedure, shortened: (§4)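 Precoated trilayer PAMPA, 5 h incubation. Acceptor and donor concentrations measured after 5 h. Permeability and mass retention calculated by a literature method.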

[9] = Passive membrane permeability of the compound in phosphate buffered saline assessed as concentration of the compound in acceptor plate at 200 uM incubated for 5 hrs by PAMPA assay based HPLC analysis; type: ADME; procedure, shortened: as §4
[10] = Passive membrane permeability of the compound in phosphate buffered saline at 200 uM incubated for 5 hrs by PAMPA assay based HPLC analysis; type: ADME; conditions: PAMPA, read-out: permeability; procedure, shortened: as §4
[11] = molecular target: Genome polyprotein (dengue virus type 2) (UniProt P29990); test: Binding affinity to DENV2 NS2B-NS3 protease expressed in Escherichia coli BL21 lambda(DE3) assessed as quenching of fluorescence of tryptophan residue of the enzyme at 50 uM incubated for 1 hr in presence of aprotinin by tryptophan fluorescence quenching assay
[12] = Passive membrane permeability of the compound in phosphate buffered saline assessed as concentration of the compound in donor plate at 200 uM incubated for 5 hrs by PAMPA assay based HPLC analysis; type: ADME; procedure, shortened: as §4
[13] = molecular target: Genome polyprotein (dengue virus type 2) (UniProt P29990); test: Binding affinity to DENV2 NS2B-NS3 protease expressed in Escherichia coli BL21 lambda(DE3) assessed as quenching of fluorescence of tryptophan residue of the enzyme incubated for 1 hr by tryptophan fluorescence quenching assay; conditions: dose 10-50 µM
Procedure, shortened: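 Compound added to isolated DENV-2 protease; tryptophan fluorescence quenching monitored across concentrations. Aprotinin added as active-site competitor to test displacement.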

dengue virus type 2 [14] = test: as §2, with “cells” for “cells at 12.5 uM”; type: functional, organism-based, Huh-7; conditions: for EC50: Huh-7; for EC90: Huh-7, 216 h, time 9 day; procedure, shortened: as §3
[15] = Stability of the compound assessed as bovine pancreas trypsin-mediated parent compound depletion at 0.1 mg/ml incubated for 120 mins by HPLC analysis; type: ADME, Bos taurus; conditions: cattle
Procedure, shortened: (§5)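 Compound incubated with α-chymotrypsin or bovine trypsin in buffer for 120 min at 37 °C; parent compound depletion monitored.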

[16] = Stability of the compound assessed as bovine pancreas alphachymotrypsin-mediated parent compound depletion by measuring parent compound remaining at 0.1 mg/ml incubated for 120 mins by HPLC analysis; type: ADME, Bos taurus; conditions: cattle, bovine pancreas alpha-chymotrypsin, read-out: Stabilty; procedure, shortened: as §5
Genome polyprotein [17] = molecular target: T1, Genome polyprotein; test: Competitive inhibition of DENV2 NS2B-NS3 protease expressed in Escherichia coli BL21 lambda(DE3) using FRET substrate preincubated with enzyme for 15 mins followed by varying concentrations of substrate addition for 15 mins by Cheng-Prusoff plot analysis
[18] = Selectivity index, ratio of CC50 for human HeLa cells to EC50 for inhibition of NS2B-NS3 protease in DENV2proHeLa system; type: toxicity; conditions: read-out: Ratio CC50/EC50

Genome polyprotein (West Nile virus), sequence (P06935 whole entry): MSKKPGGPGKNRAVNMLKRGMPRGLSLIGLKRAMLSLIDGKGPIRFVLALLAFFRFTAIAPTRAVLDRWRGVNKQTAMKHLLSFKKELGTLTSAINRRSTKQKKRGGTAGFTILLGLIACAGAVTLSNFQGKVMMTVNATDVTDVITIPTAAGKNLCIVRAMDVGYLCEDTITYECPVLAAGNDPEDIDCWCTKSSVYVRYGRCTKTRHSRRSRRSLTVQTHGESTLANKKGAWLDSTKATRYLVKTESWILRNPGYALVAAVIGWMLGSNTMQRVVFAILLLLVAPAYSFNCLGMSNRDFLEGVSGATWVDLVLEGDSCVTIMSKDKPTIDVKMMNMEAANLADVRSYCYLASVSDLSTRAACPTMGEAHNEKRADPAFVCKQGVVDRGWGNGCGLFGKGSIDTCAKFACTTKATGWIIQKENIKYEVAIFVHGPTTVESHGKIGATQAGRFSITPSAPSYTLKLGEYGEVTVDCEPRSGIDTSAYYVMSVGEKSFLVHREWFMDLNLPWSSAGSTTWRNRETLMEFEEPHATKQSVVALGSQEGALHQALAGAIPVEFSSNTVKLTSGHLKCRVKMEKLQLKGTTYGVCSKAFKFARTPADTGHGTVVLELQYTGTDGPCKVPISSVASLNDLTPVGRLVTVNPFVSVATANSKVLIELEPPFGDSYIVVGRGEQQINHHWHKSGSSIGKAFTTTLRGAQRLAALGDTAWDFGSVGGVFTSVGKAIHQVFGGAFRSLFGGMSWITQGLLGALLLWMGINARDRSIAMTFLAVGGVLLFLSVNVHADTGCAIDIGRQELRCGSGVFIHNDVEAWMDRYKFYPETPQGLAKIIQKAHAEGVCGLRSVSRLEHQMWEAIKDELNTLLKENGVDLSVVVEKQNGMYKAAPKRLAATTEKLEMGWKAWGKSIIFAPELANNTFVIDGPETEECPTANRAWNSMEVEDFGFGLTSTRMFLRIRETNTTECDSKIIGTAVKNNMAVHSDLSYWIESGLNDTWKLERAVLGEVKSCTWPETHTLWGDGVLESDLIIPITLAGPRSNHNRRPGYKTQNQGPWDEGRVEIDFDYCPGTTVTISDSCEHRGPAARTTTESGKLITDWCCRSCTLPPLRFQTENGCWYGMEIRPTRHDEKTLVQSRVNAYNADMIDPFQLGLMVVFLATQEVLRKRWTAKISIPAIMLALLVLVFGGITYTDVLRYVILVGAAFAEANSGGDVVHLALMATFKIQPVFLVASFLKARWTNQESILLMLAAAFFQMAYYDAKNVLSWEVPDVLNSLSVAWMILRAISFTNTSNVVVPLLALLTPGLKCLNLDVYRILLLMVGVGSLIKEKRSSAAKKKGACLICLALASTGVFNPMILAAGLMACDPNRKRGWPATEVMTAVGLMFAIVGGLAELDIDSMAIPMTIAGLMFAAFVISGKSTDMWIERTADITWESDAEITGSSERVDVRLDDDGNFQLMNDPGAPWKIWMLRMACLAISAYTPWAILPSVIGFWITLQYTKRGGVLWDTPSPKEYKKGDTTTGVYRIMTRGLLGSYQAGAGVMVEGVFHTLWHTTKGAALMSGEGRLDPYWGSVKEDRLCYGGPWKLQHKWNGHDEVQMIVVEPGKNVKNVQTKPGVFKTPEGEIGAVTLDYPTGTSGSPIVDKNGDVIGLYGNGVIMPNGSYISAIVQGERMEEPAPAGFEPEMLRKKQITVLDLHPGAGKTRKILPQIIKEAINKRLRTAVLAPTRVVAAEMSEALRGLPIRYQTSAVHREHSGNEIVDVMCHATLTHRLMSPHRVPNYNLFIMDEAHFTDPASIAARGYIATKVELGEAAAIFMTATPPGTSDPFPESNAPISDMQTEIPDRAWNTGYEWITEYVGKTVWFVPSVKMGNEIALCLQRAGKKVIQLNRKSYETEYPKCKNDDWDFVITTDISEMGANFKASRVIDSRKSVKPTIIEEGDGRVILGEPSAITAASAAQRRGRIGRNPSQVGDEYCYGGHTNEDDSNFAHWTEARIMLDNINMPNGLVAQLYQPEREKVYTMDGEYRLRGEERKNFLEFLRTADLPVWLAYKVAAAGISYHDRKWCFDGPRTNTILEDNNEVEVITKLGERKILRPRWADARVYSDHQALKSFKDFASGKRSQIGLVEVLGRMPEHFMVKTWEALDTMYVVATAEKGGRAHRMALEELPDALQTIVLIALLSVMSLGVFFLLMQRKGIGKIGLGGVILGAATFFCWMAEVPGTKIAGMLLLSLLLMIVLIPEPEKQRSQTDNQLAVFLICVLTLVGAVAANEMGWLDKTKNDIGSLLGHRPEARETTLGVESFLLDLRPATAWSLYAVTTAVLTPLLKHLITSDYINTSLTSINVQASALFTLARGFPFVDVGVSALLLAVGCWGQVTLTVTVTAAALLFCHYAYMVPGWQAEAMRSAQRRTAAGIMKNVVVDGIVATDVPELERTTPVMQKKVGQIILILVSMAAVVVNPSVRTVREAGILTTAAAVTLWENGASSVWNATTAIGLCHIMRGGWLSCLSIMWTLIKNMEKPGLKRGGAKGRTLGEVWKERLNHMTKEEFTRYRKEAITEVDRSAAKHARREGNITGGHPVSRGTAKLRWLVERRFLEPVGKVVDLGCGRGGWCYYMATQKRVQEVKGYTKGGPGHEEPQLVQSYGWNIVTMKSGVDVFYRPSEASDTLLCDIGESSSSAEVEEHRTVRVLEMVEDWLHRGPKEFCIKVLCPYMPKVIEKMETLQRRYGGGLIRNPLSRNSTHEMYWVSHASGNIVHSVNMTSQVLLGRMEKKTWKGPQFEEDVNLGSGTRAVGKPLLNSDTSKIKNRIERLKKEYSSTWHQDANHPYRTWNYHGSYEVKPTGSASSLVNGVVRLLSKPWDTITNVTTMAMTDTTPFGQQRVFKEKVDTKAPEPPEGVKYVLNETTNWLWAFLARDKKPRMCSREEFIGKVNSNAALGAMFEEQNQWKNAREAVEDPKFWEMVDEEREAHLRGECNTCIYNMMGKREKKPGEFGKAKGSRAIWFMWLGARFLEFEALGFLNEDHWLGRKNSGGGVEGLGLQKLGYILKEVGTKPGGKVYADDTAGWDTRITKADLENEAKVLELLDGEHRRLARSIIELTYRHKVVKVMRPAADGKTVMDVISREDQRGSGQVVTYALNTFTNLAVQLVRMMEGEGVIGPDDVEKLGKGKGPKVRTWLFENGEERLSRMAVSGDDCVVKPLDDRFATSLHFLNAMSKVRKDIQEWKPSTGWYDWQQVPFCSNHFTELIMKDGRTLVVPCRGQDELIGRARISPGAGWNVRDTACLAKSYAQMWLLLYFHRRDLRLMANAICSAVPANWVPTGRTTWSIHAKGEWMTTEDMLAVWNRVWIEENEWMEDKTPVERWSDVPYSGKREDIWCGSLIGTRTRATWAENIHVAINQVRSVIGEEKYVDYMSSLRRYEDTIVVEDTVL

| SMILES | inhibition [1] | inhibition [2] [%] | inhibition (Trypsin (Homo sapiens)) | EC50 (Genome polyprotein [3]) [µM] | inhibition [4] | CC50 at 24 h [5] [µM] | inhibition [6] | Activity (Huh-7) [%] | inhibition at 12.5 µM (dengue virus type 2 [7]) [%] | Activity [8] [%] | Activity [9] [µM] | Papp at 5 h, 200 µM [10] [×10⁻⁶ cm/s] | Activity [12] [µM] | further results |
| --- | --- | --- | --- | --- | --- | --- | --- | --- | --- | --- | --- | --- | --- | --- |
| NC(=O)c1cccc(NC(=O)[C@@H](NC(=O)c2ccc(Oc3ccc4c(c3)OCCO4)cc2)c2ccc(OCc3ccccc3)cc2)c1 | inactive | 61 | inactive | 3.8 | Active | > 100 | Active |  |  |  |  |  |  |  |
| COc1ccccc1Oc1ccc(C(=O)N[C@H](C(=O)Nc2cccc(C(N)=O)c2)c2ccc(OCc3ccccc3)cc2)cc1 | inactive | 77 | inactive | 2.2 | Active | > 100 | Active |  |  |  |  |  |  |  |
| NC(=O)c1cccc(NC(=O)[C@@H](NC(=O)c2ccc(-c3ccco3)cc2)c2ccc(OCc3ccccc3)cc2)c1 | inactive | 76 | inactive | 1.7 |  | > 50 |  | < 20 | 59 | 15 | 2.1 | 0.45 | 169 | Activity [11]: inactive; Activity [13]: Active |
| CCCCCCCS(=O)(=O)N[C@H](C(=O)NCc1ccc(C(N)=O)cc1)c1ccc(OCc2ccccc2)cc1 | inactive | 47 | inactive | 11 |  | > 25 | Active |  |  |  |  |  |  |  |
| CCCCCC(=O)N[C@H](C(=O)NCc1ccc(C(N)=O)cc1)c1ccc(OCc2c(Cl)cccc2Cl)cc1 | inactive | 71 | inactive | 8.3 | Active | > 50 | Active |  |  |  |  |  |  |  |
| NC(=O)c1cccc(NC(=O)[C@@H](NC(=O)c2ccc(Oc3cccc4c3C(=O)CC4)cc2)c2ccc(OCc3ccccc3)cc2)c1 | inactive | 57 | inactive | 3.9 |  | > 100 | Active |  |  |  |  |  |  |  |
| NC(=O)c1ccc(CNC(=O)[C@@H](NC(=O)c2ccc(Oc3ccccc3)cc2)c2ccc(OCc3ccccc3)cc2)cc1 | inactive | 82 | inactive | 1 | Active | 18 |  | 61.4 | 90 | 8.9 | 3 | 0.61 | 180 |  |
| NC(=O)c1ccc(CNC(=O)[C@@H](NC(=O)c2ccc(OCc3ccccc3)cc2)c2ccc(OCc3ccccc3)cc2)cc1 | inactive | 64 | inactive | 4 | Active | > 25 | Active |  |  |  |  |  |  |  |
| NC(=O)c1cccc(NC(=O)[C@@H](NC(=O)c2ccc(-c3cncnc3)cc2)c2ccc(OCc3ccccc3)cc2)c1 | inactive | 59 | inactive | 8.1 | Active | > 50 | Active |  |  |  |  |  |  |  |
| NC(=O)c1cccc(NC(=O)[C@@H](NC(=O)c2ccc(Oc3ccc4c(c3)OCO4)cc2)c2ccc(OCc3ccccc3)cc2)c1 | inactive | 78 | inactive | 1.5 | Active | > 100 |  | < 20 | 98 | 8.7 | 3.7 | 0.8 | 180 | EC50 (dengue virus type 2 [14]): 2.2 µM; EC90 (dengue virus type 2 [14]): 6.8 µM |
| NC(=O)c1ccc(CNC(=O)[C@@H](NC(=O)c2ccc(-c3cccs3)s2)c2ccc(OCc3ccccc3)cc2)cc1 | inactive | 63 | inactive | 6.2 |  | > 100 |  |  |  |  |  |  |  | Activity [11]: inactive; Activity [13]: Active |
| NC(=O)c1cccc(NC(=O)[C@@H](NC(=O)c2ccc(C(=O)c3ccccc3)cc2)c2ccc(OCc3ccccc3)cc2)c1 | inactive | 76 | inactive | 0.39 | Active | > 100 |  | < 20 | 100 | 8.1 | 8.6 | 1.8 | 178 | metabolised at 2 h, 0.1 mg/ml ([15]; bovine pancreas trypsin, read-out: Drug degradation): 25%; remaining at 2 h, 0.1 mg/ml [16]: 70%; EC50 (dengue virus type 2 [14]): 1.1 µM; EC90 (dengue virus type 2 [14]): 4.6 µM; Ki (Genome polyprotein [17]): 3.5 µM |
| N#Cc1ccc(Oc2ccc(C(=O)N[C@H](C(=O)Nc3cccc(C(N)=O)c3)c3ccc(OCc4ccccc4)cc3)cc2)cc1 | inactive | 79 | inactive | 1 | Active | > 100 | Active | < 20 | 88 | 9.9 | 4.5 | 1 | 177 | EC50 (dengue virus type 2 [14]): 0.66 µM; EC90 (dengue virus type 2 [14]): 8 µM |
| N=C(N)NCCC[C@H](NC(=O)c1ccccc1)C(=O)NC(CCCCN)C(=O)NC(C(N)=O)c1ccc(OCc2ccccc2)cc1 (stereo partly specified) |  |  |  |  | Active |  | Active | < 20 | 50 |  |  |  |  | Stabilty ([15]; isolated protein, 2 h): Unstable |
| NC(=O)c1cccc(NC(=O)[C@@H](NC(=O)c2ccc(Oc3ccc(Cl)cc3)cc2)c2ccc(OCc3ccccc3)cc2)c1 | inactive | 86 | inactive | 0.58 |  | 96 |  |  |  |  |  |  |  | selectivity ratio [18]: > 140 |
